Measurements: article PMC3253528 (Journal of the American Chemical Society, 2011)
Values joined by “and” are separate entries in the source; they are usually repeats but may differ in a detail not shown here. Identical values can stand only once.

Tests used:
caspase-3 = target: T1, caspase-3 (Homo sapiens, UniProt P42574); test: inhibition of mature caspase-3 by known aggregators; assay type: biochemical
T1 sequence (P42574 29-175 limits assumed): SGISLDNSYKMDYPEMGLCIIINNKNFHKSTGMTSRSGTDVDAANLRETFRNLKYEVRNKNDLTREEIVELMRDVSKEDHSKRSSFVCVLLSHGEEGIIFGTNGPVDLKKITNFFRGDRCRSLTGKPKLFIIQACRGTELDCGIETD
T1 sequence (P42574 176-277 limits assumed): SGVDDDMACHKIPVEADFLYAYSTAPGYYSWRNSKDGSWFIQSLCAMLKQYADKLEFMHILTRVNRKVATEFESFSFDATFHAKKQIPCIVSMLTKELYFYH

procaspase-3 = target: T2, procaspase-3 (Homo sapiens, UniProt P42574); test: procaspase-3 self-activation assay; assay type: biochemical
T2 sequence (P42574 1-277): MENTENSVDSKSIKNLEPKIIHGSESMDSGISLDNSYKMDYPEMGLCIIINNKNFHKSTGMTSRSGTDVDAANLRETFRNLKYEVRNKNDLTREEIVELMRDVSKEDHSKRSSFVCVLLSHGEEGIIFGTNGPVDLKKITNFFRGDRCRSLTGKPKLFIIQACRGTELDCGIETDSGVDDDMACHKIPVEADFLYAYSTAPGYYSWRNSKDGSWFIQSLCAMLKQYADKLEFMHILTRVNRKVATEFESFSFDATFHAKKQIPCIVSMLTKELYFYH
Procedure, shortened: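 Known promiscuous enzyme-inhibiting aggregators (panel of six) were each tested for ability to activate wild-type procaspase-3. The self-activation assay is run at 37°C.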

dynamic light scattering = assay type: physicochemical; details: DLS conc. 50 μM

| SMILES | inhibition of mature caspase-3 (caspase-3) | activation of procaspase-3 by known aggregators (procaspase-3) | DLS Intensity (dynamic light scattering; 25°C) | Radius (dynamic light scattering; 25°C) | DLS Intensity (dynamic light scattering; 37°C) | Radius (dynamic light scattering; 37°C) |
| --- | --- | --- | --- | --- | --- | --- |
| Nc1c(/N=N/c2ccc(-c3ccc(/N=N/c4cc(S(=O)(=O)O)c5ccccc5c4N)cc3)cc2)cc(S(=O)(=O)O)c2ccccc12 [Congo red] | inhibited | no activation |  |  |  |  |
| O=C1OC(c2cc(I)c(O)c(I)c2)(c2cc(I)c(O)c(I)c2)c2ccccc21 [TIPT, 3′,3″,5′,5″-tetraiodophenolpthalein] |  |  | 3903.5 kcps and 3903.5 ± 1423.0 kcps | 71.1 nm and 71.1 ± 8.6 nm | 3933.2 ± 1369.0 kcps | 76.7 ± 7.8 nm |
